Measured values taken from ChEMBL document CHEMBL1154048, “Design, synthesis and pharmacological evaluation of new 1-[3-(4-arylpiperazin-1-yl)-2-hydroxy-propyl]-3,3-diphenylpyrrolidin-2-one derivatives with antiarrhythmic, antihypertensive, and alpha-adrenolytic activity” (Eur J Med Chem, 2009).
Activity calls are given as the source filed them.

What was measured:
[1] = target: T1, Adrenergic receptor alpha-1 (Rattus norvegicus, UniProt P15823+P23944+P43140); assay: Displacement of [3H]prazosin from alpha1 adrenergic receptor in rat cerebral cortex by liquid scintillation counting; assay type: tissue-based
T1 sequence (P15823 whole entry): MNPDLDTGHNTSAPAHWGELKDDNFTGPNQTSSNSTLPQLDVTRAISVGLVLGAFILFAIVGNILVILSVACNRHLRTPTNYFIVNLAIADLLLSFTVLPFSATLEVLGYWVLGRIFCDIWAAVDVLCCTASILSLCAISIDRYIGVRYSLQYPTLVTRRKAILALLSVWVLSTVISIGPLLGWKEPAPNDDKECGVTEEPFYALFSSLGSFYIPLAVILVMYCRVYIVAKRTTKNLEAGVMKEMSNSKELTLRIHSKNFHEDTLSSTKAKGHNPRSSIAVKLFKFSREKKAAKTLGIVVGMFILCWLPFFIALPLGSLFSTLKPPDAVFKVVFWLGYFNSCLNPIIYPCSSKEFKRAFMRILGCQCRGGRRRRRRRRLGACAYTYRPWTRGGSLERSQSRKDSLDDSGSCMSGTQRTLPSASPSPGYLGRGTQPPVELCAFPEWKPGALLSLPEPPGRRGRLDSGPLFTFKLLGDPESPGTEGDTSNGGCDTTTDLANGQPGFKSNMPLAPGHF
T1 sequence (P23944 whole entry): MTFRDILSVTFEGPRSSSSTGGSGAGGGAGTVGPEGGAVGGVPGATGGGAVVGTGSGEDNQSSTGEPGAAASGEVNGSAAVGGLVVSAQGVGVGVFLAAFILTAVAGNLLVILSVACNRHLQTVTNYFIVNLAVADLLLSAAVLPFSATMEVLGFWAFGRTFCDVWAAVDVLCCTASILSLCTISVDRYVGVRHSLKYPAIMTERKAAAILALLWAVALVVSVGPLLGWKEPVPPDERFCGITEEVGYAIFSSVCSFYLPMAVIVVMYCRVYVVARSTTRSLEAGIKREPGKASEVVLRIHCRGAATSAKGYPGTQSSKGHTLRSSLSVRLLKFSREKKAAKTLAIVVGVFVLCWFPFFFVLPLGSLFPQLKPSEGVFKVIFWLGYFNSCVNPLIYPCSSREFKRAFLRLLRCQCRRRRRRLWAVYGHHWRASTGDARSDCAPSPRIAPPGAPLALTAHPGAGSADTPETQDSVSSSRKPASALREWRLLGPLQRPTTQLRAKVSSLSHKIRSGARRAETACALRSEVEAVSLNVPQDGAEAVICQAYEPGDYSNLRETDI
T1 sequence (P43140 whole entry): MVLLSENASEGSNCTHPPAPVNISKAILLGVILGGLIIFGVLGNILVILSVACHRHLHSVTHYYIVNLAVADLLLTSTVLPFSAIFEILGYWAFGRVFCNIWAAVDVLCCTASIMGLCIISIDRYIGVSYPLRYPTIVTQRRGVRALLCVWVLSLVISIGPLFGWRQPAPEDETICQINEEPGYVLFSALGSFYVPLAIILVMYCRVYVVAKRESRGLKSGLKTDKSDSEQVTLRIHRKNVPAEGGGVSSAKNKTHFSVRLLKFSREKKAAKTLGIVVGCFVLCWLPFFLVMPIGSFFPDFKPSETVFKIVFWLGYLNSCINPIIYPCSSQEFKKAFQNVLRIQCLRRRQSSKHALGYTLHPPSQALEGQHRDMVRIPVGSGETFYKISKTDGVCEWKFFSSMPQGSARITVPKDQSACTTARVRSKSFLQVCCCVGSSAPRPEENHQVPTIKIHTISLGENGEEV
Procedure, shortened: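 Rat cerebral cortex was homogenized in ice-cold 50 mM Tris–HCl pH 7.6, centrifuged 20 000 × g for 20 min at 0–4 °C, and washed once more. Membranes were incubated with [3H]prazosin 0.2 nM and seven to eight compound concentrations (10^-11–10^-4 M), with phentolamine defining nonspecific binding. Bound ligand was filtered on glass fiber and counted by liquid scintillation. Runs were in duplicate, and Ki was calculated by Cheng–Prusoff.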

[2] = target: T2, Adrenergic receptor alpha-2 (Rattus norvegicus, UniProt P22086+P19328+P22909); assay: Displacement of [3H]clonidine from alpha2 adrenergic receptor in rat cerebral cortex by liquid scintillation counting; assay type: tissue-based
T2 sequence (P22086 whole entry): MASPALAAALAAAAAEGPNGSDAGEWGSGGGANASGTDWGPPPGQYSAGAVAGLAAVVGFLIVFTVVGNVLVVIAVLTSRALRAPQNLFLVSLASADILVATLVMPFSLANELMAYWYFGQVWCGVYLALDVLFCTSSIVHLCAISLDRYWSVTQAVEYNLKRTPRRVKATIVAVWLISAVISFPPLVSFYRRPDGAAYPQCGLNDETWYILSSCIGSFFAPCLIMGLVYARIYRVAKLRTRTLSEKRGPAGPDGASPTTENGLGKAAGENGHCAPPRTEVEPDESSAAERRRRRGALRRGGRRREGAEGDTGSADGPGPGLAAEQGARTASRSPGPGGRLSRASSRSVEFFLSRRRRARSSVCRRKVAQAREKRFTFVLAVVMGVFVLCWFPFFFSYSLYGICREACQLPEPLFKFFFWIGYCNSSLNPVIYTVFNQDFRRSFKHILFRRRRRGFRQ
T2 sequence (P19328 whole entry): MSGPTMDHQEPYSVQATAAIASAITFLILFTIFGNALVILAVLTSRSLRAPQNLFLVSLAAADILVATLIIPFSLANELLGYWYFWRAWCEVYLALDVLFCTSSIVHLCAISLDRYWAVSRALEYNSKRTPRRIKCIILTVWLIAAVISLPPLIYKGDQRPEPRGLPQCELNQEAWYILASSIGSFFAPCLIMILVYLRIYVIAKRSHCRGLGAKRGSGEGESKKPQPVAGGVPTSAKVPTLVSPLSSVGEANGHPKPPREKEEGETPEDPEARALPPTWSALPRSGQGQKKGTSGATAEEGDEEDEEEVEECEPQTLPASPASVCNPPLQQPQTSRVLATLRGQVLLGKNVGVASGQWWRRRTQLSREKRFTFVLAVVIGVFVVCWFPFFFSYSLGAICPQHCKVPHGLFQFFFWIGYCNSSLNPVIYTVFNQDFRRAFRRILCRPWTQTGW
T2 sequence (P22909 whole entry): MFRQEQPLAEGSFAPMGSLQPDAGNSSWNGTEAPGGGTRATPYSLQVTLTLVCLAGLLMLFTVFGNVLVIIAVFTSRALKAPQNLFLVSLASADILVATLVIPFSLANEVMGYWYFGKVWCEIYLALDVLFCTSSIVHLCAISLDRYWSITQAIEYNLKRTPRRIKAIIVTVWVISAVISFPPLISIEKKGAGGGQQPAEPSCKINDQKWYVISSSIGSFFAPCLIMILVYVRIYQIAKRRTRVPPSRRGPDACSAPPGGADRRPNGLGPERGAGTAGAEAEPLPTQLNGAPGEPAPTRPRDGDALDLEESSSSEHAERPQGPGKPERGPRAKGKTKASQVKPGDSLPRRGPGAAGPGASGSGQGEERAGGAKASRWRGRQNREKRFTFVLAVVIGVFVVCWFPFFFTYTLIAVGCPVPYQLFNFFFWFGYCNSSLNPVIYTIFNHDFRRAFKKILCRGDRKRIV
Procedure, shortened: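 Rat cerebral cortex membranes were prepared in ice-cold 50 mM Tris–HCl pH 7.6 (20 000 × g, 20 min, 0–4 °C, washed twice). They were incubated with [3H]clonidine 2 nM and seven to eight compound concentrations (10^-11–10^-4 M), with excess unlabelled clonidine defining nonspecific binding. Samples were glass-fiber filtered and counted by liquid scintillation, in duplicate. Ki was calculated by Cheng–Prusoff.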

Rattus norvegicus [3] = assay: Hypotensive activity in normotensive Wistar rat assessed as decrease in systolic blood pressure at 20 mg/kg, iv administered as single dose; assay type: functional, organism-based; design: dose 20 mg/kg; conditions: Artery
Rattus norvegicus [4] = assay: Hypotensive activity in normotensive Wistar rat assessed as decrease in diastolic blood pressure at 20 mg/kg, iv administered as single dose; assay type: functional, organism-based; design: dose 20 mg/kg; conditions: Artery
Rattus norvegicus [5] = species: Rattus norvegicus; assay: Hypotensive activity in Wistar rat assessed as reduction in epinephrine-induced systolic blood pressure response; assay type: functional, organism-based; conditions: Artery
Procedure, shortened: (§1)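 In anaesthetized rats, pressor responses were evoked by i.v. epinephrine, norepinephrine or methoxamine. Blood pressure was recorded through a heparin-saline-filled cannula in the carotid artery.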

Rattus norvegicus [6] = species: Rattus norvegicus; assay: Hypotensive activity in Wistar rat assessed as reduction in norepinephrine-induced systolic blood pressure response; assay type: functional, organism-based; conditions: Artery; procedure, shortened: as §1
Rattus norvegicus [7] = species: Rattus norvegicus; assay: Hypotensive activity in Wistar rat assessed as reduction in methoxamine-induced systolic blood pressure response; assay type: functional, organism-based; conditions: Artery; procedure, shortened: as §1
Rattus norvegicus [8] = assay: Antiarrhythmic activity against adrenaline-induced arrhythmia in iv dosed rat assessed as inhibition of cardiac rhythm disturbance administered 15 mins before adrenaline challenge; assay type: functional; conditions: Heart
Procedure, shortened: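 Rats anaesthetized with thiopental 60 mg/kg ip received the compound i.v. 15 min before an i.v. adrenaline challenge. Rhythm disturbances were recorded for 15 min after adrenaline. Activity was defined as absence of premature beats and inhibition of disturbances versus controls. ED50 values, with confidence limits, were derived by Litchfield–Wilcoxon from three groups of six animals.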

Compound	pKi [1]	pKi [2]	Activity (Rattus norvegicus [3])	Activity (Rattus norvegicus [4])	Activity (Rattus norvegicus [5])	Activity (Rattus norvegicus [6])	Activity (Rattus norvegicus [7])	ED50 (Rattus norvegicus [8])
Cl.Cl.O=C1N(CC(O)CN2CCN(c3ccc(F)cc3)CC2)CCC1(c1ccccc1)c1ccccc1 (stereo not given)	5.68	5.32	inactive	inactive	inactive	inactive	inactive	–
c1ccc(CC2=NCCN2)cc1 [TOLAZOLINE]	–	–	–	–	–	–	–	1.05 mg/kg
CC(C)NCC(O)COc1cccc2ccccc12 (stereo not given) [PROPRANOLOL]	–	–	–	–	–	–	–	7.6 mg/kg
O=C1CCCN1CC(O)CN1CCN(C(c2ccccc2)c2ccccc2)CC1 (stereo not given)	6.57	5.27	–	–	–	–	–	inactive
O=C1CCCN1CC(O)CN1CCN(c2ccccc2)CC1 (stereo not given)	5.72	4.54	–	–	–	–	–	7.6 mg/kg
